Converted amounts (≈) assume the structure as drawn.
Tests used:
[1] = Cytotoxicity against human MES-SA/Dx5 cells after 96 hrs by MTT assay; assay type: functional, cell-based; conditions: MES-SA/Dx5, 96 h
[2] = tested on: HT-29; experiment: Cytotoxicity against human HT-29 cells after 96 hrs by MTT assay; assay type: functional, cell-based; conditions: HT-29, 96 h
In short: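 Cells were seeded at 5000 or 10,000 per well and exposed to medium with various sample concentrations for 96 h, with 0.1% DMSO as vehicle control. MTT (5 mg/mL in PBS) was then added for 4 h at 37 °C, 5% CO2. Formazan was dissolved in DMSO and read at OD 570 nm. IC50 is the concentration giving 50% toxicity; duplicate tests, mean ± SD (n = 2).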

[3] = tested on: HCT-116; experiment: Cytotoxicity against human HCT116 cells after 96 hrs by MTT assay; assay type: functional, cell-based; conditions: HCT-116, 96 h
In short: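 Cells were seeded at 5000 or 10,000 per well and exposed to medium with various sample concentrations for 96 h, with 0.1% DMSO as vehicle control. MTT (5 mg/mL in PBS) was then added for 4 h at 37 °C, 5% CO2. Formazan was dissolved in DMSO and read at OD 570 nm.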

[4] = target: Acetylcholinesterase (Homo sapiens, UniProt P22303); experiment: Inhibition of acetylcholinesterase (unknown origin) using acetylcholine iodide as substrate preincubated for 15 mins prior to substrate addition by spectrophotometric analysis
Acetylcholinesterase, sequence (P22303 whole entry): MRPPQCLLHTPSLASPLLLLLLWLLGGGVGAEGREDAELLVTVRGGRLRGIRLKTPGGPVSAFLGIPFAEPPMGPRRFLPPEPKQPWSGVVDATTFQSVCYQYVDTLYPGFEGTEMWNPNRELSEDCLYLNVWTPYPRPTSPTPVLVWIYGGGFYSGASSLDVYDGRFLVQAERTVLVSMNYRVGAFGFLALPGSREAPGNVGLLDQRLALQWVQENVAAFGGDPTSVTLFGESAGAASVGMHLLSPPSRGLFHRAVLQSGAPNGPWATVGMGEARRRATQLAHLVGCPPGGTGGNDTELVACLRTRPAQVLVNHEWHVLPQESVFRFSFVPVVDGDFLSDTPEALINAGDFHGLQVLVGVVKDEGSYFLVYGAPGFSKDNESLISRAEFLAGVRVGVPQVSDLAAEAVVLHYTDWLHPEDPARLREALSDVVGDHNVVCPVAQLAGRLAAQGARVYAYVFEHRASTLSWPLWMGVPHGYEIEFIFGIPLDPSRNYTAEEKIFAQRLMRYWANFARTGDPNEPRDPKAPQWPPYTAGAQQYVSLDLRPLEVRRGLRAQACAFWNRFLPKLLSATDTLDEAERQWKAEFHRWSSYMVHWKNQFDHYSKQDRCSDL

[5] = tested on: K562; experiment: Cytotoxicity against human K562 cells after 96 hrs by MTT assay; assay type: functional, cell-based; conditions: K562, 96 h
[6] = tested on: Radical scavenging activity; experiment: Antioxidant activity assessed as DPPH free radical scavenging activity by spectrophotometric analysis; assay type: functional
[7] = tested on: MT4; experiment: Cytotoxicity against human MT4 cells after 96 hrs by MTT assay; assay type: functional, cell-based; conditions: MT4, 96 h
[8] = Antioxidant activity assessed as ABTS radical scavenging activity after 6 mins by spectrophotometric analysis; assay type: functional
[9] = Antioxidant activity assessed as superoxide radical scavenging activity measured every 30 seconds for 5 mins by spectrophotometric analysis; assay type: functional
[10] = tested on: Radical scavenging activity; experiment: Antioxidant activity assessed as DPPH free radical scavenging activity after 30 mins by spectrophotometric analysis; assay type: functional
In short: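 Daily methanolic DPPH solution was adjusted to A517 = 1.1. Methanolic sample at several concentrations was added to 1 mL, incubated 30 min at 37 °C, then A517 was read. Scavenging % = [(Acontrol − Asample)/Acontrol] × 100. Run in triplicate with BHT as positive control.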

[11] = tested on: AGS; experiment: Cytotoxicity against human AGS cells after 96 hrs by MTT assay; assay type: functional, cell-based
[12] = Antioxidant activity assessed as hydroxyl radical scavenging activity after 20 mins by spectrophotometric analysis; assay type: functional
[13] = Antioxidant activity assessed as H2O2 scavenging activity by NBT reduction assay; assay type: functional
In short: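 H2O2 at 43 mM was prepared in 0.1 M phosphate buffer, pH 7.4. 100 µL of test solution was added along with NADH (73 µM), NBT (50 µM) and PMS (15 µM), 500 µL each. Percent H2O2 scavenged = [(Acontrol − Asample)/Acontrol] × 100.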

[14] = Antioxidant activity assessed as ABTS radical scavenging activity after 10 mins by spectrophotometric analysis; assay type: functional
In short: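 ABTS radical cation was made from 7 mM ABTS in water plus potassium persulfate (2.45 mM final), left 12 h in the dark at room temperature, then diluted in methanol to A734 0.706 ± 0.009. 1 mL of this was mixed with 1 mL of methanolic sample at several concentrations. […] Run in triplicate with a BHT positive control.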

[15] = Antioxidant activity assessed as superoxide radical scavenging activity after 2 mins by NBT reduction assay; assay type: functional
In short: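 The 1 mL reaction held 20 mM phosphate buffer pH 7.4, NADH 73 µM, NBT 50 µM, PMS 15 µM and sample at several concentrations. After 2 min at ambient temperature, formazan was read at A562 against a blank. % scavenging was taken vs control. Done three times, with BHT as comparator.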

[16] = tested on: PANC-1; experiment: Cytotoxicity against human PANC1 cells after 96 hrs by MTT assay; assay type: functional, cell-based; conditions: PANC-1, 96 h

Compound | IC50 [2] | IC50 [3] | IC50 [4] | further results
CC(C)=CC(=O)OC(C)(C)[C@@H]1Cc2cc3ccc(=O)oc3cc2O1 [(-)-PRANTSCHIMGIN] | 5.2 µM | 15 µM | > 100 µM | IC50 [1]: 3.1 µM
O=c1ccc2cc3ccoc3cc2o1 [PSORALEN] | 41.7 µM | 45.6 µM | 6.48 µM | IC50 [5]: 131 µM
O=c1ccc2ccc(O)cc2o1 [UMBELLIFERONE] | 4.35 µM | 8.05 µM |  | IC50 [6]: 36.1 µg/mL (≈ 223 µM); IC50 [7]: 2340 µM
O=C(O)/C=C/c1ccc(O)c(O)c1 [CAFFEIC ACID] | 27.2 µM | 29.7 µM | > 100 µM | IC50 [8]: 0.57 µg/mL (≈ 3.16 µM); IC50 [9]: 0.38 µg/mL (≈ 2.11 µM); IC50 [10]: 0.39 µg/mL; IC50 [11]: 129 µM; IC50 [12]: 0.37 µg/mL (≈ 2.05 µM)
CC(=O)O[C@H]1C(=O)[C@@]2(C)[C@H]([C@H](OC(=O)c3ccccc3)[C@]3(O)C[C@H](OC(=O)[C@H](O)[C@@H](NC(=O)c4ccccc4)c4ccccc4)C(C)=C1C3(C)C)[C@]1(OC(C)=O)CO[C@@H]1C[C@@H]2O [PACLITAXEL] | 0.00198 µM |  |  | 
C/C=C(\C)C(=O)OC(C)(C)[C@@H]1Cc2cc3ccc(=O)oc3cc2O1 | 0.93 µM | 7.6 µM | > 100 µM | 
Cc1cc(C(C)(C)C)c(O)c(C(C)(C)C)c1 [BUTYLATED HYDROXYTOLUENE] |  |  |  | IC50 ([10]; read-out: IC50): 9.02 µM; IC50 [13]: 6.38 µM; IC50 [14]: 6.85 µM; IC50 [15]: 7.26 µM
COc1c2occc2cc2ccc(=O)oc12 [METHOXSALEN] | > 100 µM | > 100 µM | 0.76 µM | IC50 [16]: 83.3 µM
